Assay results reported in ChEMBL document CHEMBL1142960, “Synthesis and structure-activity relationships for 2,4-dinitrobenzamide-5-mustards as prodrugs for the Escherichia coli nfsB nitroreductase in gene therapy” (J Med Chem, 2007).
pIC50: −log10 of the molar value. In brackets after ≈: the same amount, converted by molar mass.

Legend:
[1] = Solubility in alpha MEM; format: physicochemical
Procedure, shortened: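 Solubility (mM) in α-MEM with 5% fetal calf serum at ambient temperature, measured by HPLC.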

[2] = test system: WiDr; test: Antiproliferative activity against human WiDr NTRneo cells after 18 hrs; format: functional, cell-based
[3] = test system: V79; test: Clonogenic survival of 97% V79 NTRoua cells in co-cultures with 3% V79 NTRpuro cells after 5 hrs by MCL assay; format: functional, Cricetulus griseus
Procedure, shortened: (§1)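 Multicellular layer cocultures of 3% V79-NTRpuro activators and 97% V79oua NTR-ve targets (ouabain-resistant), exposed to prodrug for 5 h. MCLs were then trypsin-dissociated and plated in ouabain or puromycin selective media for clonogenic survival. C10 (10% survival) interpolated for activators and targets; AC/TC ratio derived. Mean with SEM or range over independent experiments.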

[4] = test system: V79; test: Antiproliferative activity against chinese hamster wild-type V79 NTR-ve cells after 18 hrs; format: functional, cell-based; details: Cricetulus griseus, V79, 18 h
[5] = test system: V79; test: Selectivity ratio of IC50 for V79 NTR-ve cells to IC50 for V79 NTRpuro cells; format: functional, Cricetulus griseus
[6] = test system: EMT6; test: Antiproliferative activity against mouse EMT6 NTRpuro cells after 18 hrs; format: functional, cell-based; details: EMT6, 18 h
[7] = Selectivity ratio of IC50 for Skov3 NTR-ve cells to IC50 for Skov3 NTRneo cells; format: functional, Homo sapiens
[8] = test system: V79; test: Clonogenic survival of V79 NTRoua cells after 5 hrs by MCL assay; format: functional, Cricetulus griseus
[9] = Antiproliferative activity against human Skov3 NTRneo cells after 18 hrs; format: functional, cell-based; details: SK-OV-3, 18 h
[10] = test system: V79; test: Antiproliferative activity against chinese hamster V79 NTRpuro cells after 18 hrs; format: functional, cell-based; details: Cricetulus griseus, V79, 18 h
[11] = test system: EMT6; test: Selectivity ratio of IC50 for EMT6 NTR-ve cells to IC50 forEMT6 NTRpuro cells; format: functional, Mus musculus
[12] = test system: V79; test: Clonogenic survival of 3% V79 NTRpuro cells in co-cultures with 97% V79 NTRoua after 5 hrs by MCL assay; format: functional, Cricetulus griseus; procedure, shortened: as §1
[13] = test system: EMT6; test: Antiproliferative activity against mouse wild type EMT6 NTR-ve cells after 18 hrs; format: functional, cell-based; details: EMT6, 18 h
[14] = Partition coefficient at pH 7.4 by shake-flask method; format: physicochemical; details: octanol/water
Procedure, shortened: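 Octanol-water partition coefficient by shake-flask at pH 7.4, reported with SEM.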

[15] = Stability in alpha MEM at 37 degC after 24 hrs; format: physicochemical; details: read-out: Stability
Procedure, shortened: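 Percent parent compound remaining, by HPLC, after holding in α-MEM with 5% fetal calf serum at 37 °C for 24 h.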

[16] = test system: WiDr; test: Selectivity ratio of IC50 for WiDr NTR-ve cells to IC50 for WiDr NTRneo cells; format: functional, Homo sapiens
[17] = Antiproliferative activity against human wild type Skov3 NTR-ve cells after 18 hrs; format: functional, cell-based
[18] = test system: WiDr; test: Antiproliferative activity against human wild type WiDr NTR-ve cells after 18 hrs; format: functional, cell-based
[19] = test system: WiDr; test: Antitumor activity against human 100% WiDr NTRneo tumor cells injected in CD1 nude mouse assessed as growth delay at 200 umol/kg, ip in DMA/PEG; format: functional
Procedure, shortened: (§2)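 WiDr-NTRneo tumours (100% NTR+ve, or 1:9 NTR+ve:NTR-ve mixtures) in CD-1 nude mice, given a single i.p. dose at MTD. Read-out is median growth delay to 15 mm mean diameter, plus tumours not palpable 100 days after treatment. Aziridine given at 200 µmol/kg as positive control in every experiment.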

[20] = Toxicity in ip dosed CD1 nude mouse in DMA/PEG; format: organism-based; details: in vivo
Procedure, shortened: (§3)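 Maximum tolerated dose (MTD) determined in CD-1 nude mice after a single i.p. injection of prodrug, given in the vehicle named in each line.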

[21] = test system: WiDr; test: Antitumor activity against mixed human 10% WiDr NTRneo/ 90% WiDr tumor cells injected in CD1 nude mouse assessed as growth delay at 200 umol/kg, ip in DMA/PEG; format: functional; procedure, shortened: as §2
[22] = test system: EMT6; test: Antitumor activity against mixed mouse EMT6/EMT6 NTRpuro cells injected in CD1 nude mouse assessed as cell kill at 200 umol/kg, ip in DMA/PEG after 18 hrs; format: functional
[23] = Toxicity in ip dosed CD1 nude mouse in DMSO; format: organism-based; details: in vivo; procedure, shortened: as §3
[24] = test system: EMT6; test: Antitumor activity against mixed mouse EMT6/EMT6 NTRpuro cells injected in CD1 nude mouse assessed as cell kill at 562 umol/kg, ip in DMSO/PEG after 18 hrs; format: functional
[25] = Toxicity in ip dosed CD1 nude mouse in DMSO/PEG; format: organism-based; details: in vivo; procedure, shortened: as §3
[26] = test system: WiDr; test: Antitumor activity against human 100% WiDr NTRneo tumor cells injected in CD1 nude mouse assessed as growth delay at 562 umol/kg, ip in DMSO/PEG; format: functional; procedure, shortened: as §2
[27] = test system: WiDr; test: Antitumor activity against mixed human 10% WiDr NTRneo/ 90% WiDr tumor cells injected in CD1 nude mouse assessed as growth delay at 1780 umol/kg, ip in DMSO; format: functional; procedure, shortened: as §2
[28] = test system: EMT6; test: Antitumor activity against mixed mouse EMT6/EMT6 NTRpuro cells injected in CD1 nude mouse assessed as cell kill at 133 umol/kg, ip in DMSO after 18 hrs; format: functional

SMILES	solubility [1]	pIC50 [2]	Activity [3]	pIC50 [4]	Ratio IC50 [5]	pIC50 [6]	Ratio IC50 [7]	Activity [8]	pIC50 [9]	pIC50 [10]	Ratio IC50 [11]	Activity [12]	pIC50 [13]	logD [14]	remaining at 24 h [15]	Ratio IC50 [16]	pIC50 [17]	pIC50 [18]	Activity [19]	MTD [20]	other results
NC(=O)c1cc(N(CCOS(N)(=O)=O)CCOS(N)(=O)=O)c([N+](=O)[O-])cc1[N+](=O)[O-]	1800 µM (≈ 850 µg/mL)	5.72	800 µM	3.19	788	5.80	265	>1800 µM	5.41	6.06	491	9.5 µM	3.11	-0.95	95%	227	3.06	3.36	–	–	–
NC(=O)c1cc(N(CCCl)CCCl)c([N+](=O)[O-])cc1[N+](=O)[O-]	750 µM (≈ 263 µg/mL)	5.02	120 µM	3.31	42	5.73	98	>1000 µM	5.02	4.77	261	98 µM	3.35	1.52	99%	93	3.10	3.15	29 days	200 µmol/kg	Activity [21]: 11 days; LCK [22]: 2.29
CS(=O)(=O)c1cc([N+](=O)[O-])c(C(N)=O)cc1N(CCCl)CCCl	330 µM (≈ 127 µg/mL)	4.59	>300 µM	3.12	73	5.41	65	>1000 µM	4.82	5.02	101	160 µM	3.41	–	–	15	3.01	3.46	–	–	–
O=C(NCCCO)c1cc(N(CCBr)CCBr)c([N+](=O)[O-])cc1[N+](=O)[O-]	170 µM (≈ 84.7 µg/mL)	6.60	7 µM	4.43	135	7.30	309	100 µM	6.64	6.55	1670	3 µM	4.18	1.81	83%	224	4.14	4.25	–	–	MTD [23]: 1780 µmol/kg; LCK [24]: >3.44; MTD [25]: 562 µmol/kg; Activity [26]: >83 days; Activity [27]: 7 days
O=C(NO)c1cc(N(CCCl)CCCl)c([N+](=O)[O-])cc1[N+](=O)[O-]	1400 µM (≈ 514 µg/mL)	5.70	>300 µM	4.29	42	6.06	124	>1400 µM	5.80	5.87	110	43 µM	4.02	1.22	91%	55	3.70	3.95	–	–	MTD [23]: 133 µmol/kg; LCK [28]: 0.38
NC(=O)c1cc(N(CCI)CCI)c([N+](=O)[O-])cc1[N+](=O)[O-]	40 µM (≈ 21.4 µg/mL)	6.52	2 µM	4.96	54	7.10	71	>20 µM	6.37	6.70	332	1.65 µM	4.60	2.41	69%	50	4.52	4.82	8 days	200 µmol/kg	LCK [22]: 1.48
